Values after ≈ are worked out from the molar mass of the structure shown. Active and inactive are the calls of the source. The rule behind the calls is not given here.
Legend:
Bone marrow cell [1] = assay: Induction of clastogenic effect in ICR mouse bone marrow cells assessed as chromosomal aberration at 3.5 mg/kg, ip after 48 hrs; type: functional; conditions: route intraperitoneal
In short: (§1)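 ICR mice (male and female, 20 ± 1.5 g; 4 males + 4 females per treated group, 10 per control group) given compound ip at 10 or 100 mg/kg; mitomycin C 3.5 mg/kg positive control, 0.9% saline negative control. Colchicine 0.4 mg/kg ip 1 h before femoral marrow harvest at 24 or 48 h. Cells put in 0.075 M KCl (37 °C, 20 min), fixed in methanol–acetic acid 3:1, stained with Giemsa. ≥50 metaphases scored per animal. Mitotic index counted in 1500 cells per animal. Group mean ± SEM, Student's t-test.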

Bone marrow cell [2] = assay: Induction of mitosis in ICR mouse bone marrow cells assessed as mitotic index at 3.5 mg/kg, ip after 24 hrs; type: functional; conditions: route intraperitoneal; in short: as §1
Bone marrow cell [3] = assay: Induction of mitosis in ICR mouse bone marrow cells assessed as mitotic index at 3.5 mg/kg, ip after 48 hrs; type: functional; conditions: route intraperitoneal; in short: as §1
Bone marrow cell [4] = assay: Induction of clastogenic effect in ICR mouse bone marrow cells assessed as chromosomal breaks and fragmentation at 3.5 mg/kg, ip after 24 hrs; type: functional; conditions: route intraperitoneal; in short: as §1
Bone marrow cell [5] = assay: Induction of clastogenic effect in ICR mouse bone marrow cells assessed as rearrangement in centromere to centromeric fusion at 3.5 mg/kg, ip after 24 hrs; type: functional; conditions: route intraperitoneal; in short: as §1
Bone marrow cell [6] = assay: Induction of clastogenic effect in ICR mouse bone marrow cells assessed as chromosomal aberration at 3.5 mg/kg, ip after 24 hrs; type: functional; conditions: route intraperitoneal; in short: as §1
HBL-100 [7] = assay: Ratio of Doxorubicin IC50 to compound IC50 for human HBL100 cells after 24 hrs by MTT assay; type: functional
MCF7 = assay: Cytotoxicity against human MCF7 cells after 24 hrs by MTT assay; type: functional, cell-based; conditions: MCF7, 24 h
In short: (§2)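 Human tumor lines were grown in RPMI 1640 (MCF-7, HBL-100) or high-glucose DMEM (others) with 10% FCS at 37.5 °C and 5% CO2. Cells were seeded at 1×10^4/well, allowed to adhere 24 h, then exposed 24 h to 1–0.0681 mg/ml (1.47-fold dilutions) from DMSO stock diluted in PBS, with DMSO ≤1%. Doxorubicin was the reference. MTT-formazan was read at 580 nm. IC50 by non-linear regression; mean ± SD of three experiments.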

647-V = assay: Cytotoxicity against human 647V cells after 24 hrs by MTT assay; type: functional, cell-based; in short: as §2
Bone marrow cell [8] = assay: Induction of clastogenic effect in ICR mouse bone marrow cells assessed as chromosomal aberration at 10 mg/kg, ip after 48 hrs; type: functional; conditions: route intraperitoneal; in short: as §1
HT-29 = assay: Cytotoxicity against human HT-29 cells after 24 hrs by MTT assay; type: functional, cell-based; conditions: HT-29, 24 h; in short: as §2
HeLa = assay: Cytotoxicity against human HeLa cells after 24 hrs by MTT assay; type: functional, cell-based; in short: as §2
HBL-100 [9] = assay: Cytotoxicity against human HBL100 cells after 24 hrs by MTT assay; type: functional, cell-based; conditions: HBL-100, 24 h; in short: as §2
Bone marrow cell [10] = assay: Induction of mitosis in ICR mouse bone marrow cells assessed as mitotic index at 10 mg/kg, ip after 24 hrs; type: functional; conditions: route intraperitoneal; in short: as §1
Bone marrow cell [11] = assay: Induction of clastogenic effect in ICR mouse bone marrow cells assessed as chromosomal aberration at 10 mg/kg, ip after 24 hrs; type: functional; conditions: route intraperitoneal; in short: as §1
MDA-MB-231 = assay: Cytotoxicity against human MDA-MB-231 cells after 24 hrs by MTT assay; type: functional, cell-based; conditions: MDA-MB-231, 24 h; in short: as §2
HepG2 = assay: Cytotoxicity against human HepG2 cells after 24 hrs by MTT assay; type: functional, cell-based; conditions: HepG2, 24 h; in short: as §2
Bone marrow cell [12] = assay: Induction of mitosis in ICR mouse bone marrow cells assessed as mitotic index at 10 mg/kg, ip after 48 hrs; type: functional; conditions: route intraperitoneal; in short: as §1
Bone marrow cell [13] = assay: Induction of mitosis in ICR mouse bone marrow cells assessed as mitotic index at 100 mg/kg, ip after 24 hrs; type: functional; conditions: route intraperitoneal; in short: as §1
Bone marrow cell [14] = assay: Antiproliferative activity in ICR mouse bone marrow cells assessed as inhibition of cell division at 10 to 100 mg/kg, ip measured after 48 hrs; type: functional, organism-based; in short: as §1
Bone marrow cell [15] = assay: Induction of mitosis in ICR mouse bone marrow cells assessed as mitotic index at 100 mg/kg, ip after 48 hrs; type: functional; conditions: route intraperitoneal; in short: as §1
Bone marrow cell [16] = assay: Induction of clastogenic effect in ICR mouse bone marrow cells assessed as chromosomal aberration at 100 mg/kg, ip after 24 hrs; type: functional; conditions: route intraperitoneal; in short: as §1
Bone marrow cell [17] = assay: Induction of clastogenic effect in ICR mouse bone marrow cells assessed as chromosomal aberration at 100 mg/kg, ip after 48 hrs; type: functional; conditions: route intraperitoneal; in short: as §1
[18] = Drug uptake in nuclear membrane of human HBL100 cells at non-toxic concentration after 24 hrs by fluorescent microscopic analysis; type: ADME, cell membranes; conditions: hbl-100, 24 h
In short: (§3)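 HBL-100 cells were seeded at 1×10^5/ml on diagnostic slides, adhered overnight (37.5 °C, 5% CO2), and exposed 24 h to non-toxic concentrations. Intrinsic anthracene fluorescence was imaged by fluorescence microscopy to locate subcellular distribution.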

[19] = Drug uptake in nuclei of human HBL100 cells at non-toxic concentration after 24 hrs by fluorescent microscopic analysis; type: ADME, cell-based, Nucleus; conditions: hbl-100, 24 h; in short: as §3
[20] = Drug uptake in cytoplasm of human HBL100 cells at non-toxic concentration after 24 hrs by fluorescent microscopic analysis; type: ADME, cell-based; conditions: hbl-100, 24 h; in short: as §3
Bone marrow cell [21] = assay: Induction of clastogenic effect in ICR mouse bone marrow cells assessed as chromosomal breaks and fragmentation at 10 to 100 mg/kg, ip; type: functional; conditions: dose mg/kg 10-100; route intraperitoneal; in short: as §1
Bone marrow cell [22] = assay: Induction of clastogenic effect in ICR mouse bone marrow cells assessed as rearrangement in centromere to centromeric fusion at 10 to 100 mg/kg, ip; type: functional; conditions: dose mg/kg 10-100; route intraperitoneal; in short: as §1

| Structure (SMILES) | IC50 (MCF7) [µg/mL] | IC50 (647-V) [µg/mL] | Activity (Bone marrow cell [8]) [%] | IC50 (HT-29) [µg/mL] | IC50 (HeLa) [µg/mL] | IC50 (HBL-100 [9]) [µg/mL] | Activity (Bone marrow cell [10]) | Activity (Bone marrow cell [11]) [%] | IC50 (MDA-MB-231) [µg/mL] | IC50 (HepG2) [µg/mL] | Activity (Bone marrow cell [12]) | Activity (Bone marrow cell [13]) | Activity (Bone marrow cell [15]) | Activity (Bone marrow cell [16]) [%] | Activity (Bone marrow cell [17]) [%] | also measured |
| --- | --- | --- | --- | --- | --- | --- | --- | --- | --- | --- | --- | --- | --- | --- | --- | --- |
| CO[C@@]12[C@H](COC(N)=O)C3=C(C(=O)C(C)=C(N)C3=O)N1C[C@@H]1N[C@@H]12 [MITOMYCIN] |  |  |  |  |  |  |  |  |  |  |  |  |  |  |  | Activity (Bone marrow cell [1]): 15.8%; Activity (Bone marrow cell [2]): 5.49 ‰; Activity (Bone marrow cell [3]): 7.29 ‰; Activity (Bone marrow cell [4]): 75.1%; Activity (Bone marrow cell [5]): 24.9%; Activity (Bone marrow cell [6]): 30.5% |
| CCOP(=O)(OCC)C(NCc1ccco1)c1c2ccccc2cc2ccccc12 (configuration not stated) | 100 (≈ 236 µM) | 70 (≈ 165 µM) | 4.75 | 110 (≈ 260 µM) | 120 (≈ 283 µM) | 70 (≈ 165 µM) | 15.1 ‰ | 6.25 | 70 (≈ 165 µM) | 110 (≈ 260 µM) | 10.1 ‰ |  |  |  |  | Ratio IC50 (HBL-100 [7]): 2 |
| C(=N\Cc1ccco1)/c1c2ccccc2cc2ccccc12 | 260 (≈ 911 µM) | 80 (≈ 280 µM) | 4.43 | 200 (≈ 701 µM) | 360 (≈ 1260 µM) | 460 (≈ 1610 µM) | 11.3 ‰ | 4.75 | 450 (≈ 1580 µM) | 120 (≈ 421 µM) | 10.2 ‰ | 12.4 ‰ | 15.2 ‰ | 5.5 | 5.5 | Activity (Bone marrow cell [14]): inactive |
| COP(=O)(OC)C(Nc1ccc(C)cc1)c1c2ccccc2cc2ccccc12 (configuration not stated) | 450 (≈ 1110 µM) | 600 (≈ 1480 µM) | 4.75 | > 2000 | > 2000 | 20 (≈ 49.3 µM) | 12.6 ‰ | 4 | 880 (≈ 2170 µM) | 830 (≈ 2050 µM) | 15.6 ‰ | 12 ‰ | 14.1 ‰ | 5.5 | 6 | Activity (Bone marrow cell [14]): inactive |
| CCOP(=O)(OCC)C(Nc1ccc(C)cc1)c1c2ccccc2cc2ccccc12 (configuration not stated) | > 2000 | > 2000 | 6 | > 2000 | 1940 (≈ 4480 µM) | 730 (≈ 1680 µM) | 13.4 ‰ | 4.75 | > 2000 | > 2000 | 11.9 ‰ | 16.1 ‰ | 11.8 ‰ | 8.5 | 8 | Drug uptake [18]: Active; Drug uptake [19]: Active |
| Cc1ccc(/N=C/c2c3ccccc3cc3ccccc23)cc1 | 450 (≈ 1520 µM) | 130 (≈ 440 µM) | 5 | 80 (≈ 271 µM) | 170 (≈ 576 µM) | 310 (≈ 1050 µM) | 12.6 ‰ | 5.25 | 120 (≈ 406 µM) | 180 (≈ 609 µM) | 8.45 ‰ | 10.7 ‰ | 11.7 ‰ | 6.57 | 6.5 | Drug uptake [20]: Active; Activity (Bone marrow cell [21]): 35.6%; Activity (Bone marrow cell [22]): 62.17% |
| COc1cccc2c1C(=O)c1c(O)c3c(c(O)c1C2=O)C[C@@](O)(C(=O)CO)C[C@@H]3O[C@H]1C[C@H](N)[C@H](O)[C@H](C)O1.Cl [DOXORUBICIN HYDROCHLORIDE] | < 68 | < 68 |  | 580 | < 68 | 140 |  |  | < 68 | < 68 |  |  |  |  |  |  |

From ChEMBL document CHEMBL1926573, “Synthesis, antiproliferative activity and genotoxicity of novel anthracene-containing aminophosphonates and a new anthracene-derived Schiff base” (Bioorg Med Chem, 2012)
